ChEMBL document CHEMBL5338772, “Stereochemical Control of Splice Modulation in FD-895 Analogues” (J Med Chem, 2023)
Calls of active or inactive are those of the source. No cut-off for these calls is given here.

How the values were obtained:
HCT-116 [1] = assay: Cytotoxicity against human HCT-116 cells assessed as reduction in cell viability at 500 nM incubated for 24 hrs by MTS assay; format: toxicity, cell-based; settings: hct-116, 24 h, 0.5 µM
Procedure, shortened: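 HCT-116 cells plated at 5 × 10³ cells/well in supplemented McCoy's 5a and grown 24 h at 37 °C, 5% CO₂. Compound given at 500 nM, the top dose of the 24 h splicing series, in 0.5% DMSO for 24 h. Cells washed with PBS, MTS reagent added for 2 h at 37 °C, A490 read against A690.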

SF3A3 pre-mRNA [2] = assay: Modulation of splicing in SF3A3 pre-mRNA in human HCT-116 cells assessed as intron 5 retention level at 5.6 uM incubated for 4 hrs by qRT-PCR analysis; format: functional, cell-based; settings: filed as modulator
HCT-116 [3] = assay: Cytotoxicity against human HCT-116 cells assessed as reduction in cell viability at 5.6 uM incubated for 4 hrs by MTS assay; format: toxicity, cell-based; settings: hct-116, 4 h
DNAJB1 pre-mRNA [4] = assay: Modulation of splicing in DNAJB1 pre-mRNA in human HCT-116 cells assessed as intron 2 retention level at 5.6 uM incubated for 4 hrs by qRT-PCR analysis; format: functional, cell-based; settings: filed as modulator
SF3B1 pre-mRNA [5] = assay: Modulation of splicing in SF3B1 pre-mRNA in human HCT-116 cells assessed as intron 13 retention level at 5.6 uM incubated for 4 hrs by qRT-PCR analysis; format: functional, cell-based; settings: filed as modulator
Procedure, shortened: (§1)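 HCT-116 cells in supplemented McCoy's 5a, compound added from DMSO stock to a final 0.5% DMSO, 4 h at a single standardized concentration per analogue. Total RNA isolated and DNase-treated (1 µg). qPCR used 2.5 µM each primer on 5 ng cDNA, 40 cycles. Intron retention was computed by the 2^-CT method relative to GAPDH and expressed versus untreated cells set to 1.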

SF3A1 pre-mRNA [6] = assay: Modulation of splicing in SF3A1 pre-mRNA in human HCT-116 cells assessed as intron 6 retention level at 5.6 uM incubated for 4 hrs by qRT-PCR analysis; format: functional, cell-based; settings: filed as modulator
[7] = Cytotoxicity against human HCT-116 cells assessed as cell growth inhibition incubated for 72 hrs by MTS assay; format: toxicity, cell-based
Procedure, shortened: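 HCT-116 cells (ATCC; split every other day, no more than five generations, mycoplasma-tested) plated at 5 × 10³ cells/well in supplemented McCoy's 5a and grown 24 h at 37 °C, 5% CO₂. Compound added from DMSO (0.5% DMSO final) for 72 h. Cells washed with PBS, MTS reagent added for 2 h at 37 °C, A490 read against A690. GI₅₀ fitted from dose curves of 3 biological replicates.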

SF3B2 pre-mRNA [8] = assay: Modulation of splicing in SF3B2 pre-mRNA in human HCT-116 cells assessed as intron 10 retention level at 5.6 uM incubated for 4 hrs by qRT-PCR analysis; format: functional, cell-based; settings: filed as modulator; procedure, shortened: as §1
AURKA pre-mRNA [9] = assay: Modulation of splicing in AURKA pre-mRNA in human HCT-116 cells assessed as effect on exon 4 skipping at 5.6 uM incubated for 4 hrs by qRT-PCR analysis; format: functional, cell-based; settings: filed as modulator
SF3A1 pre-mRNA [10] = assay: Modulation of splicing in SF3A1 pre-mRNA in human HCT-116 cells assessed as intron 6 retention level at 9 uM incubated for 4 hrs by qRT-PCR analysis; format: functional, cell-based; settings: filed as modulator
SF3A1 pre-mRNA [11] = assay: Modulation of splicing in SF3A1 pre-mRNA in human HCT-116 cells assessed as intron 6 retention at 100 to 500 nM incubated for 24 hrs by qRT-PCR analysis; format: functional, cell-based; settings: dose 100-500 nM
Procedure, shortened: (§2)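 HCT-116 cells in supplemented McCoy's 5a with 0.5% DMSO, treated 24 h at 100, 250 or 500 nM; untreated cells as control. Total RNA isolated, 1 µg DNase I-treated, reverse transcribed. qPCR on 5 ng cDNA with 2.5 µM each primer, 40 cycles of 95 °C 30 s, 55 °C 60 s, 72 °C 60 s. Splice-event primers for intron retention or exon skipping; SF2 primers measure total expression. 2^-CT method relative to GAPDH, untreated set at 1.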

DNAJB1 pre-mRNA [12] = assay: Modulation of splicing in DNAJB1 pre-mRNA in human HCT-116 cells assessed as intron 2 retention level at 9 uM incubated for 4 hrs by qRT-PCR analysis; format: functional, cell-based; settings: filed as modulator
DNAJB1 pre-mRNA [13] = assay: Modulation of splicing in DNAJB1 pre-mRNA in human HCT-116 cells assessed as intron 2 retention at 100 to 500 nM incubated for 24 hrs by qRT-PCR analysis; format: functional, cell-based; settings: dose 100-500 nM; procedure, shortened: as §2
HCT-116 [14] = assay: Upregulation of PLK-1 mRNA expression in human HCT-116 cells at 100 to 500 nM incubated for 24 hrs by qRT-PCR analysis; format: functional, cell-based; settings: dose 100-500 nM
Procedure, shortened: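 24 h treatment of HCT-116 cells at 100, 250 or 500 nM, 0.5% final DMSO in supplemented McCoy's 5a. RNA isolated, DNase-treated, then qRT-PCR with 2.5 µM each primer on 5 ng cDNA. Levels by the 2^-CT method relative to GAPDH, normalized to untreated cells at 1.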

SF3B1 pre-mRNA [15] = assay: Modulation of splicing in SF3B1 pre-mRNA in human HCT-116 cells assessed as intron 13 retention at 100 to 500 nM incubated for 24 hrs by qRT-PCR analysis; format: functional, cell-based; settings: dose 100-500 nM
Procedure, shortened: (§3)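 HCT-116 cells in supplemented McCoy's 5a with 0.5% final DMSO were treated for 24 h at 100, 250 or 500 nM. Total RNA isolated and DNase-treated (1 µg). qPCR used 2.5 µM each primer on 5 ng cDNA, 40 cycles. Intron retention was computed by the 2^-CT method relative to GAPDH and expressed versus untreated cells set to 1.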

SF3B1 pre-mRNA [16] = assay: Modulation of splicing in SF3B1 pre-mRNA in human HCT-116 cells assessed as intron 13 retention level at 9 uM incubated for 4 hrs by qRT-PCR analysis; format: functional, cell-based; settings: filed as modulator; procedure, shortened: as §1
SF3A3 pre-mRNA [17] = assay: Modulation of splicing in SF3A3 pre-mRNA in human HCT-116 cells assessed as intron 5 retention at 100 to 500 nM incubated for 24 hrs by qRT-PCR analysis; format: functional, cell-based; settings: dose 100-500 nM; procedure, shortened: as §2
HCT-116 [18] = assay: Cytotoxicity against human HCT-116 cells assessed as reduction in cell viability at 9 uM incubated for 4 hrs by MTS assay; format: toxicity, cell-based; settings: hct-116, 4 h
SF3A3 pre-mRNA [19] = assay: Modulation of splicing in SF3A3 pre-mRNA in human HCT-116 cells assessed as intron 5 retention level at 9 uM incubated for 4 hrs by qRT-PCR analysis; format: functional, cell-based; settings: filed as modulator; procedure, shortened: as §1
HCT-116 [20] = assay: Modulation of splicing in MCL-1L pre-mRNA in human HCT-116 cells assessed as intron 5 retention at 100 to 500 nM incubated for 24 hrs by qRT-PCR analysis; format: functional, cell-based; settings: dose 100-500 nM; procedure, shortened: as §2
SF3B2 pre-mRNA [21] = assay: Modulation of splicing in SF3B2 pre-mRNA in human HCT-116 cells assessed as intron 10 retention level at 9 uM incubated for 4 hrs by qRT-PCR analysis; format: functional, cell-based; settings: filed as modulator; procedure, shortened: as §1
SF3B2 pre-mRNA [22] = assay: Modulation of splicing in SF3B2 pre-mRNA in human HCT-116 cells assessed as intron 10 retention at 100 to 500 nM incubated for 24 hrs by qRT-PCR analysis; format: functional, cell-based; settings: dose 100-500 nM; procedure, shortened: as §3
AURKA pre-mRNA [23] = assay: Modulation of splicing in AURKA pre-mRNA in human HCT-116 cells assessed as effect on exon 4 skipping at 9 uM incubated for 4 hrs by qRT-PCR analysis; format: functional, cell-based; settings: filed as modulator

## CC[C@@H](OC)[C@H](C)[C@H]1O[C@@H]1[C@@H](O)[C@H](C)/C=C/C=C(\C)[C@H]1OC(=O)C[C@H](O)CC[C@@](C)(O)[C@@H](OC(C)=O)/C=C/[C@@H]1C
HCT-116 [1]
  Activity: Non-Toxic
SF3A3 pre-mRNA [2]
  Activity: < 3
HCT-116 [3]
  Activity: Non-Toxic
DNAJB1 pre-mRNA [4]
  Activity: > 3
SF3B1 pre-mRNA [5]
  Activity: < 3
SF3A1 pre-mRNA [6]
  Activity: > 3
[7]
  GI50 at 72 h: 285 nM
SF3B2 pre-mRNA [8]
  Activity: > 3
AURKA pre-mRNA [9]
  Activity: Active

## CC[C@H](OC)[C@@H](C)[C@@H]1O[C@H]1[C@@H](O)[C@H](C)/C=C/C=C(\C)[C@H]1OC(=O)C[C@H](O)CC[C@@](C)(O)[C@@H](OC(C)=O)/C=C/[C@@H]1C
HCT-116 [1]
  Activity: Non-Toxic
SF3A1 pre-mRNA [10]
  Activity: > 3
SF3A1 pre-mRNA [11]
  Activity: inactive
DNAJB1 pre-mRNA [12]
  Activity: > 3
DNAJB1 pre-mRNA [13]
  Activity: inactive
HCT-116 [14]
  Activity: Active
SF3B1 pre-mRNA [15]
  Activity: inactive
SF3B1 pre-mRNA [16]
  Activity: < 3
SF3A3 pre-mRNA [17]
  Activity: inactive
HCT-116 [18]
  Activity: Non-Toxic
SF3A3 pre-mRNA [19]
  Activity: < 3
[7]
  GI50 at 72 h: 470 nM
HCT-116 [20]
  Activity: inactive
SF3B2 pre-mRNA [21]
  Activity: > 3
SF3B2 pre-mRNA [22]
  Activity: inactive
AURKA pre-mRNA [23]
  Activity: Active
